Measured values reported in ChEMBL document CHEMBL2406957, “C-(α-d-Glucopyranosyl)-phenyldiazomethanes-irreversible inhibitors of α-glucosidase” (Bioorg Med Chem, 2013).
The source made the active and inactive calls. The calls are words filed in the database; no cut-off is given here.

Key:
[1] = Half life of the compound in buffer at 50 uM at pH 5.0 by UV-vis spectrophotometric analysis; assay type: physicochemical
In short: (§1)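 Isolated diazo compound dissolved at 50 μM in buffer of set pH (7.0 down to 3.0) in a cuvette; UV spectra scanned 190–350 nm every 30 s at room temperature until no further change. Blue shift of λmax followed; decay fitted to a single exponential, t1/2 = t1 ln2.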

[2] = Inhibition of Saccharomyces cerevisiae alpha-glucosidase using PNPG as substrate incubated for 40 mins prior to substrate addition measured after 5 mins by spectrophotometry
In short: (§2)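 Enzyme (final 4 µg/mL, 0.064 µM) incubated 40 min at 30 °C in pH 7.5 buffer with compound at final 0.01–0.08 mM. Aliquot then added to 2 mM PNPG in pH 6.8 buffer for 5 min at 30 °C. Reaction quenched with Na2CO3, p-nitrophenolate read at 400 nm. Residual activity expressed relative to enzyme control.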

Saccharomyces cerevisiae [3] = experiment: Inhibition of Saccharomyces cerevisiae alpha-glucosidase using PNPG as substrate at 60 uM incubated for 40 mins prior to substrate addition measured after 5 mins by spectrophotometry relative to control; in short: as §2
[4] = Half life of the compound in buffer at 50 uM at pH 4.0 by UV-vis spectrophotometric analysis; assay type: physicochemical; in short: as §1
Saccharomyces cerevisiae [5] = experiment: Irreversible inhibition of Saccharomyces cerevisiae alpha-glucosidase using PNPG as substrate assessed as residual enzyme activity incubated for 5 to 40 mins prior to substrate addition measured after 5 mins by spectrophotometry
In short: (§3)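 Yeast α-glucosidase (final 4 µg/mL, 0.064 µM) preincubated at 30 °C in pH 7.5 Tris–HCl with inhibitor at final 0.01–0.08 mM. Aliquots taken at 5–40 min into 2 mM PNPG (pH 6.8), 5 min at 30 °C, Na2CO3 quench, A400. Activity as % of no-inhibitor control. kobs from first-order fits; Ki and ki from double-reciprocal Kitz–Wilson replot.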

[6] = Half life of the compound in buffer at 50 uM at pH 6.0 by UV-vis spectrophotometric analysis; assay type: physicochemical; in short: as §1
[7] = Irreversible inhibition of Saccharomyces cerevisiae alpha-glucosidase using PNPG as substrate by Kitz-Wilson plot analysis; in short: as §3
[8] = Half life of the compound in buffer at 50 uM at pH 3.0 by UV-vis spectrophotometric analysis; assay type: physicochemical; in short: as §1
Saccharomyces cerevisiae [9] = experiment: Irreversible inhibition of Saccharomyces cerevisiae alpha-glucosidase using PNPG as substrate at 0.04 mM incubated for 5 to 40 mins prior to substrate addition measured after 5 mins by spectrophotometry in presence of (2R,3R,4R,5S,6R)-2-((R)-amino(phenyl)methyl)-6-(hydroxymethyl)tetrahydro-2H-pyran-3,4,5-triol
[10] = Chemical stability of the compound in neutral media at 50 uM at pH 7.0 by UV-vis spectrophotometric analysis; assay type: physicochemical; settings: buffer, pH 7, 50 µM; in short: as §1
[11] = Reversible inhibition of Saccharomyces cerevisiae alpha-glucosidase using PNPG as substrate

N#Cc1ccc(C(=[N+]=[N-])[C@H]2O[C@H](CO)[C@@H](O)[C@H](O)[C@H]2O)cc1
half-life at 50 µM [1]: 2.35 min | IC50 [2]: 20.6 µM | inhibition (Saccharomyces cerevisiae [3]): 90% | half-life at 50 µM [4]: 0.483 min | inhibition (Saccharomyces cerevisiae [5]): Dose-dependent effect | half-life at 50 µM [6]: 4.2 min | Ki [7]: 2160 µM | half-life at 50 µM [8]: 0.183 min | inhibition (Saccharomyces cerevisiae [9]): inactive | Stability [10]: Stable

N[C@H](c1ccccc1)[C@H]1O[C@H](CO)[C@@H](O)[C@H](O)[C@H]1O
Ki [11]: 1.1 µM

N#Cc1ccc(C[C@H]2O[C@H](CO)[C@@H](O)[C@H](O)[C@H]2O)cc1
inhibition (Saccharomyces cerevisiae [3]): 40%

N#Cc1ccc([C@H](O)[C@H]2O[C@H](CO)[C@@H](O)[C@H](O)[C@H]2O)cc1
inhibition (Saccharomyces cerevisiae [3]): 40%
